# HNF4A DNA FP: change in binding of human HNF4A to DNA, primary screen, biochemical, fluorescence polarization, FITC-DNA. activity change, % at 10 µM. Hepatocyte nuclear factor 4-alpha (Homo sapiens), P41235. 1 h. actives 0.3% (n = 360,000); in the data active means activity change above about 30%, passing the limit was not always enough
# LANA-H2A inh: blockers of LANA interaction with H2A/H2B – biochemical, FP readout, HTS, primary screen; Protein LANA1 (Human herpesvirus 8 type P (isolate GK18)), Q9QR71; cell-free LANA-H2A/H2B peptide, fluorescence polarization; inhibition, % (no concentration beside the values); actives 0.6% (n = 320,000); AID 2629, 2010; in the data active means inhibition mostly above about 10%, no sharp cut-off; inactive means mostly below about 6.7%
# EBNA-1 inhibitor: EBNA-1 DNA-binding inhibitors, primary screen, biochemical, fluorescence polarization | actives 0.34% (n = 300,000) | inhibition, % at 14.8 µM; in the data active means inhibition above about 28%
# A1 inh: caspase 3/7 activation in MEF A1-2A-BIM cells, primary screen, A1 inhibitor project, cell-based, luminescence, HTS. Caspase-Glo 3/7 luminescence, 3 h; percent of clofoctol response, vehicle zero. caspase activation, % (test concentration not listed). actives 0.066% (n = 330,000);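 active means over half of replicate activation scores above 10%, or exactly half above 10 with the replicate mean above 10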
# CSN deneddyl inh: inhibitors of CSN-mediated cullin deneddylation, primary screen, biochemical, fluorescence polarization, uHTS; actives 0.38% (n = 360,000); AID 651999, 2013; Purified CSN, SCF-Nedd8-OG deneddylation; inhibition, % at 12.5 µM; COP9 signalosome complex subunit 5 (Homo sapiens), Q92905;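 active means pattern-corrected inhibition above about 35%, with an unprinted fluorescence ratio check between 0.5 and 1.5, limit read from the data, passing the limit was not always enough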;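 further: 0% = enzyme with substrate and 100% = substrate without enzyme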
# Target sequence (Q92905 whole entry, looked up, one chain of several): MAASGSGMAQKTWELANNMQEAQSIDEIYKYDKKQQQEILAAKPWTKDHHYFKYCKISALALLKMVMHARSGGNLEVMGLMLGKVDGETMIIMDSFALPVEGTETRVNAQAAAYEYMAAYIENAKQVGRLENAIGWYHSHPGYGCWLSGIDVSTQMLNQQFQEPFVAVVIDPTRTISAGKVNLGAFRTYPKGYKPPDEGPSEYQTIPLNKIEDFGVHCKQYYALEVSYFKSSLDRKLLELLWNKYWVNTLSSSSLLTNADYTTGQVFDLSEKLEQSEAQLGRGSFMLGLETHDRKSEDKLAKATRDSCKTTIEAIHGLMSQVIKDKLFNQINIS
#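 Test system: purified human Csn5 enzyme expressed in HEK293T cells. Amount: 0.24 nM enzyme. Reagent: SCFSkp2-Nedd8OG substrate at 10 nM final. Schedule: 90 min incubation of compound, enzyme and substrate at room temperature. Detection: fluorescence polarization. Read-out: % inhibition of substrate cleavage by Csn5.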
# ZTA counter: ZTA (EBV) inhibition in EBNA-1 counter-screen; P03206; ZTA-DNA binding, fluorescence polarization; inhibition, % at 11 µM; actives 0.15% (n = 320,000); in the data active means inhibition above about 33%
# Target sequence (P03206 whole entry, looked up): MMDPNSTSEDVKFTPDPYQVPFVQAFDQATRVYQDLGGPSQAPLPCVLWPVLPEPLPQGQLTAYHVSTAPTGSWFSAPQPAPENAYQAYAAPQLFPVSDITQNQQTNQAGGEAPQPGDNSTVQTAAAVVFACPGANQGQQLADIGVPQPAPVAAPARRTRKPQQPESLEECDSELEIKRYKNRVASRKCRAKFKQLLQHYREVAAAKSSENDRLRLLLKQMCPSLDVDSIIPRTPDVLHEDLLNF
# The depositor's hits bear a star; ? = inconclusive; / = no result shown; + = active, no number. Most compounds without a hit are left out; they make up all but 1.5% or so of the library.
SMILES,HNF4A DNA FP,LANA-H2A inh,EBNA-1 inhibitor,A1 inh,CSN deneddyl inh,ZTA counter
CC(=O)C1=C(O)C(=O)N(c2ccc(C(=O)O)cc2)C1c1ccc([N+](=O)[O-])cc1 (stereo not drawn),-3.2,13.1*,-4.9,0.2,2.6,-9.8
O=C(O)c1ccccc1SCc1csc(-c2ccccc2)n1,3.5,12.3*,-9.2,-2.2,3.3,-12.7
COc1ccccc1N(Cc1cc(=O)[nH]c2ccccc12)C(C)=O,2.1,3.8,2.1,-0.3,-0.5,7.0
O=C(NCC1(N2CCCCC2)CCCCC1)c1cccc(S(=O)(=O)Nc2ccc(F)cc2)c1,1.9,23.2*,/,-0.1,1.4,-6.4
CC[C@H]1C(=O)[C@@H](Cc2ccccc2)[C@@H]2CCN3C(=O)CCC[C@H]1[C@H]23,2.4,/,/,/,-5.2,/
O=C(NCCCN1CCOCC1)C(Sc1ccccc1)c1ccccc1 (stereo not drawn),-1.1,52.7*,-4.2,-0.2,-5.8,6.2
Cn1c(N)c(-c2ccccc2)c2ccc([N+](=O)[O-])cc2c1=O,98.8*,0.1,-14.9,0.9,14.7,-10.6
COc1ccc(CCN2CC(C(=O)N(C)Cc3ccccc3OC)CCC2=O)cc1 (stereo not drawn),-2.4,12.3*,-2.2,-1.0,-0.9,-10.3
CCOC(=O)NC(=O)/C(C#N)=C/c1ccc(N(C)C)cc1,56.4*,-6.8,2.9,-0.4,34.3,-5.1
CN1CCc2c(sc(NC(=O)c3ccc(S(=O)(=O)N4CCc5ccccc54)cc3)c2C(N)=O)C1,/,-1.9,7.7,-0.7,/,10.5
O=C1CCCC(O)=C1C=Nc1ccc(O)cc1,0.8,16.7*,-6.6,0.1,-3.8,-0.4
O=C(c1ccc(O)cc1)c1ccc(O)cc1O,-2.3,12.3*,-7.1,-0.6,-3.4,-4.7
CC1=CC2=NC(=O)/C(=C\c3cccn3CCOc3ccccc3C)C(=N)N2O1,2.0,0.8,-2.0,0.0,-2.1,-9.8
Cc1ccc(OC(=O)N(C)C[C@@H]2OCc3cn(nn3)CCCC(=O)N([C@H](C)CO)C[C@H]2C)cc1,0.7,/,/,/,4.7,/
O=C(NCc1ccc(F)cc1)c1cccc2c1C(=O)c1ccc(N3CCC(N4CCCCC4)CC3)cc1S2(=O)=O,56.0,/,/,/,44.8*,/
CCC/C(=N/NC(=O)c1cccc(Cl)c1)c1ccccc1,-2.9,14.0*,7.6,0.1,-0.3,-14.6
O=C(Nc1ccc(-n2cnnn2)cc1)c1cn2ccccc2n1,21.0,4.5,-6.5,-2.7,45.6*,-0.1
Cc1cccc(C)c1NC(=O)CN1C(=O)NC(C)(C2CC2)C1=O (stereo not drawn),2.4,-1.4,/,0.0,2.0,/
OC1COCOC1C(O)C1OCOCC1O (stereo not drawn),3.0,/,/,/,0.0,/
O=C1CC(c2ccccc2)CC(O)=C1C=Nc1ccc(Cl)cc1 (stereo not drawn),1.7,-3.3,4.6,0.9,1.3,0.9
O=C(CCC(=O)N1CCSc2ccccc21)NC1CCCCC1,4.3,-1.7,8.3,0.4,-4.4,-0.6
Cc1cc(NC(=O)C2CC(=O)N(c3cccc(Cl)c3)C2)no1 (stereo not drawn),-1.1,11.1*,-8.7,0.4,-5.8,-3.9
O=C(Nc1ccc(O)c2c(=O)cc(-c3cccc(Cl)c3)oc12)c1cccc(Cl)c1,0.3,-3.6,8.0,15.1*,-4.4,-15.6
CCC(C)Nc1nc(-c2c[nH]c3ccccc23)cs1 (stereo not drawn),16.7,0.0,19.3,0.9,3.2,54.9*
Oc1[nH]c2ccccc2c1N=Nc1ccc(F)cc1,-93.9,-4.1,8.1,-6.2,-92.5,9.4
SMILES,HNF4A DNA FP,LANA-H2A inh,EBNA-1 inhibitor,A1 inh,CSN deneddyl inh,ZTA counter
COc1cccc(NC(=O)CN(C)C(=O)c2cc(-c3ccc(C)o3)nc3ccccc23)c1,3.7,60.3*,/,0.6,3.0,13.7
COc1ccc2nc(NC(=O)CS(=O)(=O)c3ccc(C)cc3)sc2c1,1.4,-5.4,-4.9,0.2,-2.2,-3.0
COc1ccccc1CNC(=O)c1ccccc1NC(=O)C1=C(C)OCCS1,1.8,-0.8,1.7,1.2,2.2,-9.7
CN(/N=C/c1cc([N+](=O)[O-])ccc1O)c1ccccc1,4.5,0.5,11.4,-4.3,-3.6,-7.0
CCc1ccc(-n2c(O)c(C=NCCN(CC)CC)c(=O)[nH]c2=O)cc1,14.4,/,/,/,35.2*,/
CC(NC(=O)C(c1ccccc1)c1ccccc1)C(=O)N1CCCCC1 (stereo not drawn),0.1,12.7,-2.8,1.9,-2.9,-4.7
Oc1[nH]c2ccccc2c1N=Nc1ccccc1,-73.2,15.9*,-2.2,-3.6,-23.7,0.2
CC(=O)Oc1ccccc1C(=O)Oc1ccccc1C(=O)O,-3.0,1.2,1.4,?,-1.2,21.8
N#Cc1csc(CCNC(=O)c2ccccc2)n1,-0.7,/,/,/,-3.6,/
Cc1ccc(C2(c3ccc(C)cc3)CC2C(=O)Nc2ccc([N+](=O)[O-])cc2O)cc1 (stereo not drawn),-3.2,0.3,-0.8,26.7*,-3.0,6.9
Cn1c(N)c(C(=O)COC(=O)c2ccccc2C(=O)c2ccccc2)c(=O)n(C)c1=O,3.5,-8.4,/,-0.8,-1.4,3.0
CC(C)NC(=O)C1(C)CCN1C(=O)c1cccc(F)c1 (stereo not drawn),0.1,/,/,/,-2.9,/
COc1ccc(-[n+]2c(C)cc(/C=C3\Sc4ccccc4N3C)cc2C)cc1,49.6*,-98.7,-4.9,-1.6,21.3,-26.6
CC1(c2nnnn2-c2ccc3c(c2)OCCO3)CCC(=O)N1CCCN1CCOCC1 (stereo not drawn),1.9,/,/,/,1.6,/
CN(CCNC(=O)c1ccc(CS(=O)(=O)c2ccc(Br)cc2)o1)CCc1ccccc1,3.4,18.9*,11.5,0.7,2.6,0.0
O=C(c1[nH]c(C(F)(F)F)nc1-c1ccccc1)N1CCC(Cc2ccccc2)CC1,1.6,/,/,/,3.1,/
Cc1ccc(C(=O)COC(=O)CSc2cccc3cccnc23)c(C)c1,-2.6,16.7*,-0.2,2.5,1.3,-10.6
CC[C@]12c3[nH]c4ccccc4c3CCN1C(=O)C(CC(=O)NC/C=C(\C)CCC=C(C)C)C[C@@H]2C(=O)N1CCN(C(=O)c2ccco2)CC1 (stereo partly drawn),0.4,+,/,-0.4,-6.4,/
O=C1c2ccc(Cl)cc2S(=O)(=O)c2cccc(C(=O)N3CCN(c4ncc(Br)cn4)CC3)c21,2.5,-5.4,/,0.4,0.0,-10.2
CN(c1ccccc1)S(=O)(=O)c1cccc(C(=O)NCc2ccccc2)c1,1.3,2.3,/,0.3,5.1,4.3

# Screens: PubChem BioAssay, several laboratories
